Assay results as given in ChEMBL document CHEMBL1125740, “Heterocyclic quinones. 17. A new in vivo active antineoplastic drug: 6,7-bis(1-aziridinyl)-4-[[3-(N,N-dimethylamino)propyl]amino]-5,8- quinazolinedione” (J Med Chem, 1991).
Several values for one entry are separate records, joined by “and”; a condition that tells them apart may be missing. Equal entries are not always repeated.

Columns and labels:
[1] = tested on: L1210; test: Compound was evaluated in vivo for antitumor activity after intraperitoneal administration against L1210(935) for total dose at an optimal dose of 1 mg/kg/injection at 1 day schedule.; format: functional, Mus musculus
Summary of the method: (§1)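 L1210 leukemia, maintained in DBA/2 mice, was given ip as 10⁵ cells on day 0 to F1 hybrid or strain-of-origin mice over 18 g, in groups of 8. Dosing was ip from day 1, and mortality was checked daily. Median day of death counts dying mice only. %ILS = 100×(treated − control median day of death)/control median. Tumor-free survivors were counted on day 60. Weight change is g/mouse at nadir.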

[2] = tested on: P388; test: Compound was evaluated in vivo for antitumor activity after intraperitoneal administration against P388 (1303) for mortality range at an optimal dose of 0.75 mg/kg/injection; format: functional, Mus musculus
[3] = tested on: P388; test: Compound was evaluated in vivo for antitumor activity after intraperitoneal administration against P388/L-PAM(14) for mortality range at an optimal dose of 0.1 mg/kg/injection at 1,2,3,4 day schedule.; format: functional, Mus musculus
[4] = tested on: L1210; test: Compound was evaluated in vivo for antitumor activity after intraperitoneal administration against L1210(935) for median day of death at an optimal dose of 0.2 mg/kg/injection at 1-4 day schedule.; format: functional, Mus musculus; summary of the method: as §1
[5] = tested on: M5076; test: Compound was evaluated in vivo for antitumor activity against M5076 after injecting the compound intravenously for median tumor burden; format: functional, Mus musculus
[6] = tested on: L1210; test: Compound was evaluated in vivo for antitumor activity after intraperitoneal administration against L1210(935) for tumor free survivors at an optimal dose of 0.5 mg/kg/injection at 1 day schedule.; format: functional, Mus musculus; summary of the method: as §1
[7] = tested on: B16; test: Compound was evaluated in vivo for antitumor activity against B16 melanoma after injecting the compound intravenously for change in body weight.; format: functional, Mus musculus
Summary of the method: (§2)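 30-60 mg tumor fragments implanted sc by trocar on day 0 into C57Bl/6-derived hosts (B16) or C3H/He-derived hosts (16/C). Drug given iv on days 6, 9 and 13 (B16) or 6, 9 and 12 (16/C), 10 mice per group. Tumors measured by caliper. T/C % taken from median tumor burden of treated vs control groups on day 15 (B16) or day 14 (16/C). Body weight change per mouse recorded at nadir.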

[8] = Compound was evaluated in vivo for antitumor activity against Lewis Lung cercinoma after injecting the compound intravenously for median tumor burden; format: functional, Mus musculus
Summary of the method: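 Lewis lung carcinoma: 10^6 cells implanted im into C57Bl/6-derived hosts. Drug given iv on days 5, 9 and 13, 10 mice per group. Median tumor burden and weight nadir recorded. Survivors were killed on day 19, and their lungs were fixed in Fekete solution so that macroscopic metastases could be counted.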

[9] = Compound was evaluated in vivo for antitumor activity against Glasgow osteogenic sarcoma after injecting the compound intravenously for toxicity related death.; format: functional, Mus musculus
Summary of the method: (§3)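 Glasgow osteogenic sarcoma in C57Bl/6-derived hosts: 30-60 mg fragments implanted sc by trocar on day 0. Drug given iv on days 3, 6 and 9, 7 mice per group. Tumors measured by caliper. Median tumor burden recorded on day 10. Body weight change per mouse recorded at nadir. Toxicity-related deaths counted.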

[10] = tested on: P388; test: Compound was evaluated in vivo for antitumor activity after intraperitoneal administration against P388 (1313) for mortality range at an optimal dose of 0.4 mg/kg/injection; format: functional, Mus musculus
[11] = tested on: P388; test: Compound was evaluated in vivo for antitumor activity after intraperitoneal administration against P388 (1313) for % increase in life span at an optimal dose of 0.5 mg/kg/injection; format: functional; conditions: Mus musculus, P388, ip
[12] = tested on: M5076; test: Compound was evaluated in vivo for antitumor activity against M5076 after injecting the compound intravenously for optimal dose; format: functional, Mus musculus
[13] = tested on: P388; test: Compound was evaluated in vivo for antitumor activity after intraperitoneal administration against P388/L-PAM(14) for total dose at an optimal dose of 0.4 mg/kg/injection at 1,2,3,4 day schedule.; format: functional, Mus musculus
[14] = Compound was evaluated in vivo for antitumor activity against Glasgow osteogenic sarcoma after injecting the compound intravenously for optimal dose; format: functional, Mus musculus; summary of the method: as §3
[15] = Compound was evaluated in vivo for antitumor activity against mammary adenocarcinoma 16/C after injecting the compound intravenously for toxicity related death.; format: functional, Mus musculus; summary of the method: as §2
[16] = tested on: P388; test: Compound was evaluated in vivo for antitumor activity after intraperitoneal administration against P388/L-PAM(14) for % increase in life span at an optimal dose of 0.1 mg/kg/injection at 1,2,3,4 day schedule.; format: functional; conditions: Mus musculus, P388, ip
[17] = tested on: B16; test: Compound was evaluated in vivo for antitumor activity against B16 melanoma 1 after injecting the compound intravenously for percent T/C (value in parentheses indicates the day of evaluation); format: functional, Mus musculus
[18] = tested on: P388; test: Compound was evaluated in vivo for antitumor activity after intraperitoneal administration against P388 (1313) for change in body weight at an optimal dose of 0.25 mg/kg/injection; format: functional, Mus musculus
[19] = tested on: P388; test: Compound was evaluated in vivo for antitumor activity after intraperitoneal administration against P388/L-PAM(14) for tumor free survivors at an optimal dose of 0.125 mg/kg/injection at 1,4,7,11 day schedule.; format: functional, Mus musculus
[20] = tested on: P388; test: Compound was evaluated in vivo for antitumor activity after intraperitoneal administration against P388 (1313) for change in body weight at an optimal dose of 0.4 mg/kg/injection; format: functional, Mus musculus
[21] = tested on: L1210; test: Compound was evaluated in vivo for antitumor activity after intraperitoneal administration against L1210(935) for mortality range at an optimal dose of 0.25 mg/kg/injection at 1,4,7,11day schedule.; format: functional, Mus musculus; summary of the method: as §1
[22] = tested on: B16; test: Compound was evaluated in vivo for antitumor activity against B16 melanoma 2 after injecting the compound intravenously for percent T/C; format: functional, Mus musculus
[23] = tested on: P388; test: Compound was evaluated in vivo for antitumor activity after intraperitoneal administration against P388 (1313) for median day of death at an optimal dose of 0.25 mg/kg/injection; format: functional, Mus musculus
[24] = Compound was evaluated in vivo for antitumor activity against mammary adenocarcinoma 16/C after injecting the compound intravenously for median; format: functional, Mus musculus
[25] = tested on: L1210; test: Compound was evaluated in vivo for antitumor activity after intraperitoneal administration against L1210(935)for % increase in life span at an optimal dose of 0.125 mg/kg/injection at 1,4,7,11day schedule.; format: functional; conditions: Mus musculus, L1210, ip; summary of the method: as §1
[26] = tested on: L1210; test: Compound was evaluated in vivo for antitumor activity after intraperitoneal administration against L1210(935)for % increase in life span at an optimal dose of 0.25 mg/kg/injection at 1,4,7,11day schedule.; format: functional; conditions: Mus musculus, L1210, ip; summary of the method: as §1
[27] = tested on: P388; test: Compound was evaluated in vivo for antitumor activity after intraperitoneal administration against P388/L-PAM(14) for total dose at an optimal dose of 0.25 mg/kg/injection at 1,4,7,11 day schedule.; format: functional, Mus musculus
[28] = tested on: P388; test: Compound was evaluated in vivo for antitumor activity after intraperitoneal administration against P388 (1313) for change in body weight at an optimal dose of 0.5 mg/kg/injection; format: functional, Mus musculus

Question: Which Total dose [1] does the source give for CN(C)CCCNc1ncnc2c1C(=O)C(N1CC1)=C(N1CC1)C2=O here?
Answer: The Total dose was 1 mg/kg.

Question: What about the Mortality [2] of the same compound?
Answer: The Mortality was 65 days.

Question: And the Mortality [3]?
Answer: The Mortality was 21 days.

Question: And the “Median day of death” value [4]?
Answer: Its value is 14.

Question: And the Tumor burden [5]?
Answer: Its Tumor burden is 29.

Question: What about the Survivors [6] of the same compound?
Answer: Its Survivors is 0.

Question: What about the “Change in body weight” value [7] of the same compound?
Answer: The value was 0.9 g mouse-1 and 0.8 g mouse-1.

Question: And the Tumor burden [8]?
Answer: Its Tumor burden is 7717 mg and 7748 mg.

Question: And the Toxicity [9]?
Answer: The Toxicity was 0.

Question: What about the Mortality [10] of the same compound?
Answer: Its Mortality is 39 days.

Question: And the ILS at 0.5 mg/kg [11]?
Answer: The ILS at 0.5 mg/kg was 108%.

Question: And the Optimal dose [12]?
Answer: Its Optimal dose is 1 mg/kg.

Question: What about the Total dose [13] of the same compound?
Answer: The Total dose was 1.6 mg/kg.

Question: And the Optimal dose [14]?
Answer: The Optimal dose was 0.36 mg/kg.

Question: And the Toxicity [15]?
Answer: Its Toxicity is 0.

Question: What about the Toxicity related death [15] of the same compound?
Answer: The Toxicity related death was 0.

Question: And the ILS at 0.1 mg/kg [16]?
Answer: The ILS at 0.1 mg/kg was 0%.

Question: What about the T/C [17] of the same compound?
Answer: Its T/C is 76%.

Question: What about the “Change in body weight” value [18] of the same compound?
Answer: The value was 2.4 g mouse-1.

Question: And the Survivors [19]?
Answer: Its Survivors is 0.

Question: What about the “Change in body weight” value [20] of the same compound?
Answer: The value was -0.9 g mouse-1.

Question: What about the Mortality [21] of the same compound?
Answer: The Mortality was 14 days.

Question: What about the T/C [22] of the same compound?
Answer: Its T/C is 53%.

Question: And the “Median day of death” value [23]?
Answer: Its value is 19.

Question: And the Tumor burden [24]?
Answer: The Tumor burden was 895 mg.

Question: What about the ILS at 0.125 mg/kg [25] of the same compound?
Answer: The ILS at 0.125 mg/kg was 18%.

Question: What about the ILS at 0.25 mg/kg [26] of the same compound?
Answer: The ILS at 0.25 mg/kg was 18%.

Question: And the Total dose [27]?
Answer: The Total dose was 1 mg/kg.

Question: What about the “Change in body weight” value [28] of the same compound?
Answer: Its value is 0 g mouse-1.
